Results: ChEMBL document CHEMBL1137639, “Novel small-molecule inhibitors of transmissible gastroenteritis virus” (Antimicrob Agents Chemother, 2007)
Calls of active or inactive are those of the source. The calls are words filed in the database; no cut-off is given here.

Legend:
[1] = system: Transmissible gastroenteritis virus; test: Antiviral activity against Transmissible gastroenteritis virus TFI infected in swine testicle cells assessed as protection against virus-induced cytopathic effect at 100 uM after 18 hrs post infection; type: functional, organism-based
Summary of the method: (§1)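 ST cell monolayers were inoculated with TGEV at MOI 5 and kept at 37°C under 5% CO2. Treatments were 5 µM compound, caspase inhibitor ZVAD-fmk at 100 µM as positive control, or 1% DMSO vehicle. At 18–24 hpi CPE was scored by microscopy as cell rounding, enlargement, syncytia and detachment. Two independent experiments were run.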

[2] = Cytotoxicity against swine testicle cells after 18 hrs; type: cell-based, Sus scrofa; conditions: pig
Summary of the method: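 ST cells in MEM with 10% fetal bovine serum were exposed to eight concentrations of compound for 18 h. GI50 was derived from the dose-response curves.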

[3] = system: Transmissible gastroenteritis virus; test: Antiviral activity against Transmissible gastroenteritis virus TFI infected in swine testicle cells assessed as protection against virus-induced caspase 3 activation at 5 uM after 18 hrs post infection; type: functional, organism-based
Summary of the method: (§2)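 TGEV-infected ST cells were treated with compound at 5 µM, and caspase activation was examined at 14 and 18 hpi. Lysates with equal total protein were run on SDS-PAGE and transferred to nitrocellulose. Blots were probed with anti-caspase-3 (β-actin antibody also used) and detected by enhanced chemiluminescence.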

[4] = Inhibition of Transmissible gastroenteritis virus TFI recombinant GST-tagged 3C-like protease expressed in Escherichia coli BL21 (DE3)
Summary of the method: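 The TGEV strain TFI 3CLpro was expressed in E. coli BL21(DE3) as a GST fusion, purified on glutathione resin, and had the tag cleaved with PreScission protease. IC50 came from at least eight concentrations.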

[5] = system: Transmissible gastroenteritis virus; test: Antiviral activity against Transmissible gastroenteritis virus TFI infected in swine testicle cells assessed as protection against virus-induced cytopathic effect at 100 uM after 24 hrs post infection; type: functional, organism-based
[6] = system: Transmissible gastroenteritis virus; test: Antiviral activity against Transmissible gastroenteritis virus TFI infected in swine testicle cells assessed as inhibition of S and N protein expression treated 2 hrs before infection measured after 6 hrs post infection by indirect immunofluorescent assay; type: functional, organism-based; conditions: Alphacoronavirus 1, TFI
Summary of the method: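 ST cells, with or without a 2-h compound pretreatment, infected with TGEV at MOI 10. At 6 h they were fixed in 80% acetone and stained with mAbs to S and N protein, then FITC anti-mouse Ig for 60 min at room temperature. Fluorescence was read at ex 485/em 535 nm. Eight concentrations were tested, and EC50 was taken from dose-response curves.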

[7] = system: Transmissible gastroenteritis virus; test: Antiviral activity against Transmissible gastroenteritis virus TFI infected in swine testicle cells assessed as protection against virus-induced caspase 3 activation at 5 uM after 14 hrs post infection; type: functional, organism-based; summary of the method: as §2
[8] = target: Replicase polyprotein 1ab (Severe acute respiratory syndrome-related coronavirus, UniProt P0C6X7); test: Inhibition of SARS Coronavirus 3C-like protease expressed in Escherichia coli
[9] = system: Transmissible gastroenteritis virus; test: Antiviral activity against Transmissible gastroenteritis virus TFI infected in swine testicle cells assessed as protection against virus-induced cytopathic effect at 5 uM after 24 hrs post infection; type: functional, organism-based; summary of the method: as §1
[10] = system: Transmissible gastroenteritis virus; test: Antiviral activity against Transmissible gastroenteritis virus TFI infected in swine testicle cells assessed as protection against virus-induced cytopathic effect at 5 uM after 18 hrs post infection; type: functional, organism-based; summary of the method: as §1
[11] = system: Transmissible gastroenteritis virus; test: Antiviral activity against Transmissible gastroenteritis virus TFI infected in swine testicle cells assessed as reduction of N protein mRNA level at 5 uM after 6 hrs post infection by RT-PCR; type: functional; parameters: scale not given: the % may be the effect or the level left
Summary of the method: (§3)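 Viral RNA was extracted from lysates of TGEV-infected ST cells for SYBR green real-time RT-PCR, with primers for TGEV N protein or 3CLpro. Cycling was 50°C 2 min and 95°C 10 min, then 40 cycles of 95°C 15 s and 60°C 1 min. Levels were normalized to β-actin by the comparative CT method, with CT measured at least in triplicate.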

[12] = system: Transmissible gastroenteritis virus; test: Antiviral activity against Transmissible gastroenteritis virus TFI infected in swine testicle cells assessed as reduction of 3CL protease mRNA level after 6 hrs post infection by RT-PCR; type: functional, organism-based; summary of the method: as §3
[13] = system: Transmissible gastroenteritis virus; test: Antiviral activity against Transmissible gastroenteritis virus TFI infected in swine testicle cells assessed as reduction of 3CL protease mRNA level at 5 uM after 6 hrs post infection by RT-PCR; type: functional; parameters: scale not given: the % may be the effect or the level left; summary of the method: as §3
[14] = system: Transmissible gastroenteritis virus; test: Antiviral activity against Transmissible gastroenteritis virus TFI infected in swine testicle cells assessed as reduction of N protein mRNA level after 6 hrs post infection by RT-PCR; type: functional, organism-based; summary of the method: as §3
[15] = system: Transmissible gastroenteritis virus; test: Antiviral activity against Transmissible gastroenteritis virus TFI infected in swine testicle cells assessed as reduction of 3CL protease mRNA level at 1 uM after 6 hrs post infection by RT-PCR; type: functional; parameters: scale not given: the % may be the effect or the level left; summary of the method: as §3
[16] = system: Transmissible gastroenteritis virus; test: Antiviral activity against Transmissible gastroenteritis virus TFI infected in swine testicle cells assessed as reduction of N protein mRNA level at 1 uM after 6 hrs post infection by RT-PCR; type: functional; parameters: scale not given: the % may be the effect or the level left; summary of the method: as §3
[17] = system: Transmissible gastroenteritis virus; test: Antiviral activity against Transmissible gastroenteritis virus TFI infected in swine testicle cells assessed as reduction of N protein expression after 6 hrs post infection by Western blot analysis; type: functional, organism-based
Summary of the method: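 TGEV-infected ST cells were treated with compound at 0.3 to 10 µM. Lysates with equal total protein were separated by SDS-PAGE, transferred to nitrocellulose, probed with anti-TGEV N protein antibody, and detected by enhanced chemiluminescence. Three independent experiments were run.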

[18] = system: Transmissible gastroenteritis virus; test: Antiviral activity against Transmissible gastroenteritis virus TFI infected in swine testicle cells assessed as reduction of N protein mRNA level at 10 uM after 6 hrs post infection after 6 hrs post infection by RT-PCR; type: functional; parameters: scale not given: the % may be the effect or the level left; summary of the method: as §3
[19] = system: Transmissible gastroenteritis virus; test: Antiviral activity against Transmissible gastroenteritis virus TFI infected in swine testicle cells assessed as reduction of 3CL protease mRNA level at 10 uM after 6 hrs post infection by RT-PCR; type: functional; parameters: scale not given: the % may be the effect or the level left; summary of the method: as §3

Structure (SMILES)	Activity [1]	GI50 at 18 h [2] [µM]	Activity [3]	IC50 [4] [µM]	Activity [5]	EC50 [6] [µM]	Activity [7]	IC50 [8] [µM]	Activity [9]	Activity [10]	Activity [11] [%]	Activity [12]	Activity [13] [%]	Activity [14]	Activity [15] [%]	Activity [16] [%]	Activity [17]	Activity [18] [%]	Activity [19] [%]
CCN1/C(=C\C(=C/c2sc3ccccc3[n+]2CCCS(=O)(=O)[O-])OC)Sc2ccc(OC)cc21	Active	13.1	Active	3.3	Active	3	Active	7.3	Active	Active									
CCN1/C(=C\C=c2/s/c(=C\c3sc4ccccc4[n+]3CC)n(CC)c2=O)Sc2ccccc21		> 50	inactive	2.2		17.4	inactive	10											
C(/C1=C2Sc3ccccc3N2CC1)=C1\CC[n+]2c1sc1ccccc12		> 50	inactive	2.2		> 30	inactive	10.5											
CCN1/C(=C\C=C\c2sc3ccc(-c4nc5ccccc5s4)cc3[n+]2CC)Sc2ccc(-c3nc4ccccc4s3)cc21		> 50	inactive	2.1		> 30	inactive	2.5											
CCC(/C=C1\Sc2cc(/C=C/c3ccccc3)ccc2N1CC)=C\c1sc2cc(C)c(C)cc2[n+]1CC		> 50						6.6											
CCN1/C(=C\C=C\C2=CC(=C/c3sc4ccccc4[n+]3CC)/CC(C)C2)Sc2ccccc21 (configuration not stated)	Active	> 50	Active	11.9	Active	6.2	Active	2	Active	Active	2.1	Dose-dependent effect	2.3	Dose-dependent effect	20.8	13.7	Dose-dependent effect	1.4	1.4
CCC(=C\c1sc2cc(C)c(C)cc2[n+]1CC)/C=C1/Sc2cc(/C=C/c3ccccc3)ccc2N1CC	Active		Active		Active	1.8	Active		Active	Active									
CCN1C(c2ccccc2)=C(c2ccccc2)S/C1=C/C=C/c1sc2c3ccccc3ccc2[n+]1CC.[Cl-]	Active	18.1	Active	4.9	Active	4.5	Active	3.8	Active	Active	3		1.2		39.9	59.6	Dose-dependent effect	0.4	0.2
CCC(=C\c1sc2c3ccccc3ccc2[n+]1CC)/C=C1/Sc2cc(C)c(C)cc2N1CC	Active	21.3	Active	8	Active	2.1	Active	5.4	Active	Active	1.3	Dose-dependent effect	0.5	Dose-dependent effect	1.4	2.6	Dose-dependent effect	1.1	0.3
